Assay results taken from ChEMBL document CHEMBL4196201, “Discovery of N-(4-{[5-Fluoro-7-(2-methoxyethoxy)quinazolin-4-yl]amino}phenyl)-2-[4-(propan-2-yl)-1 H-1,2,3-triazol-1-yl]acetamide (AZD3229), a Potent Pan-KIT Mutant Inhibitor for the Treatment of Gastrointestinal Stromal Tumors” (J Med Chem, 2018).
Activity calls are given as the source filed them. No cut-off for these calls is given here.

What was measured:
[1] = Cytotoxicity in mouse parental BA/F3 cells incubated for 72 hrs by MTS assay; assay type: cell-based, BaF3
[2] = Lipophilicity, log D of the compound at pH 7.4; assay type: physicochemical; details: buffer
[3] = Permeability from apical to basolateral side in human Caco2 cells at 10 uM at pH 6.5; assay type: ADME, cell-based; details: Caco-2, pH 6.5, read-out: permeability
Outline: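 Caco2 permeability from A to B was measured at pH6.5 using a 10 μM compound solution, reported in units of 1E-6 cm/s.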

[4] = Protein binding in mouse plasma assessed as unbound fraction level; assay type: ADME, cell-free
[5] = Protein binding in rat plasma assessed as unbound fraction level; assay type: ADME, cell-free
[6] = Protein binding in dog plasma assessed as unbound fraction level; assay type: ADME, cell-free, Canis lupus familiaris
[7] = Protein binding in human plasma assessed as unbound fraction level; assay type: ADME, cell-free
[8] = Intrinsic clearance in mouse hepatocytes assessed per million cells; assay type: ADME, cell-based, Hepatocyte; details: read-out: CLH
[9] = Intrinsic clearance in rat hepatocytes assessed per million cells; assay type: ADME, cell-based, Hepatocyte; details: read-out: CLH
[10] = Intrinsic clearance in dog hepatocytes assessed per million cells; assay type: ADME, cell-based, Canis lupus familiaris, Hepatocyte; details: read-out: CLH
[11] = Intrinsic clearance in human hepatocytes assessed per million cells; assay type: ADME, cell-based, Hepatocyte; details: read-out: CLH
[12] = target: Voltage-gated inwardly rectifying potassium channel KCNH2 (Homo sapiens, UniProt Q12809); experiment: Inhibition of human ERG
Voltage-gated inwardly rectifying potassium channel KCNH2, sequence (Q12809 whole entry): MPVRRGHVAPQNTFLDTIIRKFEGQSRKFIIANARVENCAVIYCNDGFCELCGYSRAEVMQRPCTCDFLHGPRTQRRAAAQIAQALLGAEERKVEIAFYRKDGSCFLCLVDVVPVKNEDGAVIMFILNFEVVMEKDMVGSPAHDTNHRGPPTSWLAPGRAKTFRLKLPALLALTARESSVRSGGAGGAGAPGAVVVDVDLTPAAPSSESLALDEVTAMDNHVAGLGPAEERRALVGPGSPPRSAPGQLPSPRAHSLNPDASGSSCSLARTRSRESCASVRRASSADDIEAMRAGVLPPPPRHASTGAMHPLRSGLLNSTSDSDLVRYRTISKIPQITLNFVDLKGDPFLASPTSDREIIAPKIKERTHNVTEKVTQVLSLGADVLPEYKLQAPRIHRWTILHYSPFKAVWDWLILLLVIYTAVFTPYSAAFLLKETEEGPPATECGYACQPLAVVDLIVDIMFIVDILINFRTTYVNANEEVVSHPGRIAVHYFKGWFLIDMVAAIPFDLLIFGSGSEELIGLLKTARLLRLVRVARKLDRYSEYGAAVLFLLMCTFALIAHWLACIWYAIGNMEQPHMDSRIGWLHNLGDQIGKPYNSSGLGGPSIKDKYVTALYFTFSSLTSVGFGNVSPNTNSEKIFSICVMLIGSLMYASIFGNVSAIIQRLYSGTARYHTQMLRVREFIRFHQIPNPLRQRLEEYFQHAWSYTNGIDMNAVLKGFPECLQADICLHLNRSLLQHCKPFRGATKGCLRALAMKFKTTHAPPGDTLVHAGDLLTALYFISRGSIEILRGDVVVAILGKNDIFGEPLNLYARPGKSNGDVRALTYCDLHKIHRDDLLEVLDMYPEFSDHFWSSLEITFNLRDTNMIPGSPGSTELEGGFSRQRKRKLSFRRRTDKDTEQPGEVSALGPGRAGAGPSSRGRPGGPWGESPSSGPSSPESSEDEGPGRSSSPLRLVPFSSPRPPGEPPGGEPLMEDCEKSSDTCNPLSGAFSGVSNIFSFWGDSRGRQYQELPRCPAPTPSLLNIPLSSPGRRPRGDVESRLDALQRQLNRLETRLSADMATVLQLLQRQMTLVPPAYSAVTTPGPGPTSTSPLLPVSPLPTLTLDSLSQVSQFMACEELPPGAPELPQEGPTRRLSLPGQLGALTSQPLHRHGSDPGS

[13] = Volume of distribution at steady state in CD1 mouse at 10 umol/kg, iv; assay type: ADME, organism-based; details: in vivo, read-out: Vdss
Outline: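 PK in CD1 mice given an iv dose of 10 μMol/kg, alongside a separate oral dose of 21 μMol/kg. Clearance, Vdss, half-life and oral bioavailability were derived from these profiles.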

[14] = Half life in CD1 mouse at 21 umol/kg, po; assay type: ADME, organism-based; details: in vivo
Outline: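 PK was run in CD1 mice with an iv dose of 10 μMol/kg and an oral dose of 21 μMol/kg. Cl, Vdss, t1/2 and F% were derived.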

[15] = Clearance in Han Wistar rat at 1 umol/kg, iv; assay type: ADME, organism-based; details: in vivo
Outline: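 PK was run in Han Wistar rats with an iv dose of 1 μMol/kg and an oral dose of 2.1 μMol/kg. Cl, Vdss, t1/2 and F% were derived.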

[16] = Volume of distribution at steady state in Han Wistar rat at 1 umol/kg, iv; assay type: ADME, organism-based; details: in vivo, read-out: Vdss
Outline: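 Han Wistar rat PK study using an iv dose of 1 μMol/kg and an oral dose of 2.1 μMol/kg. Clearance, Vdss, t1/2 and F% were derived.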

[17] = Half life in Han Wistar rat at […], po; assay type: ADME, organism-based; details: in vivo
[18] = Clearance in dog rat at 1 umol/kg, iv; assay type: ADME, organism-based, Canis lupus familiaris; details: in vivo
[19] = Volume of distribution at steady state in dog […] at 1 umol/kg, iv; assay type: ADME, organism-based, Canis lupus familiaris; details: in vivo, read-out: Vdss
[20] = Half life in dog rat at […], po; assay type: ADME, organism-based, Canis lupus familiaris; details: in vivo
Mus musculus [21] = experiment: Inhibition of Kit exon 11 deletion (557 to 558 residues) and D816H mutant phosphorylation (unknown origin) transfected in mouse BA/F3 cells allografted in CB17 SCID mouse at 20 mg/kg, po administered as single dose measured after 8 hrs; assay type: functional, organism-based
Outline: (§1)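 A single 20 mg/kg p.o. dose was given to mice carrying exon 11 del/D816H Ba/F3 allografts. Tumor pKIT, pERK and pAKT were measured over a timecourse, with free compound cover tracked in the same study.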

Mus musculus [22] = experiment: Inhibition of Kit exon 11 deletion (557 to 558 residues) and D816H mutant (unknown origin) transfected in mouse BA/F3 cells allografted in CB17 SCID mouse assessed as reduction in AKT phosphorylation at 20 mg/kg, po administered as single dose measured after 8 hrs; assay type: functional, organism-based; outline: as §1
Mus musculus [23] = experiment: Inhibition of Kit exon 11 deletion (557 to 558 residues) and D816H mutant phosphorylation (unknown origin) transfected in mouse BA/F3 cells allografted in CB17 SCID mouse at 20 mg/kg, po administered as single dose measured after 24 hrs; assay type: functional, organism-based; outline: as §1
Mus musculus [24] = experiment: Inhibition of Kit exon 11 deletion (557 to 558 residues) and D816H mutant (unknown origin) transfected in mouse BA/F3 cells allografted in CB17 SCID mouse assessed as reduction in AKT phosphorylation at 20 mg/kg, po administered as single dose measured after 24 hrs; assay type: functional, organism-based; outline: as §1
BaF3 [25] = experiment: Antitumor activity against mouse BA/F3 cells expressing Kit exon 11 deletion (557 to 558 residues) and V654 mutant (unknown origin) allografted in CB17 SCID mouse assessed as inhibition of tumor growth at 20 mg/kg, po bid measured on last day of dosing; assay type: functional; details: read-out: TGI
Outline: (§2)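 Ba/F3 cells bearing the KIT exon 11 del/D816H or exon 11 del/V654A mutation were grown as allografts in mice. Compounds were given p.o. once (QD) or twice daily (BD), and vehicle was given BD p.o. Tumor growth inhibition and regression (%) were taken on the last day of dosing. p-values were calculated relative to vehicle.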

BaF3 [26] = experiment: Antitumor activity against mouse BA/F3 cells expressing Kit exon 11 deletion (557 to 558 residues) and V654 mutant (unknown origin) allografted in CB17 SCID mouse assessed as tumor regression at 2 mg/kg, po bid measured on last day of dosing; assay type: functional; outline: as §2
[27] = tested on: Mast/stem cell growth factor receptor Kit (Homo sapiens), P10721 [UNDEFINED MUTATION]
Mast/stem cell growth factor receptor Kit (Homo sapiens), P10721 [UNDEFINED MUTATION], sequence (P10721 whole entry, looked up, stated change not applied): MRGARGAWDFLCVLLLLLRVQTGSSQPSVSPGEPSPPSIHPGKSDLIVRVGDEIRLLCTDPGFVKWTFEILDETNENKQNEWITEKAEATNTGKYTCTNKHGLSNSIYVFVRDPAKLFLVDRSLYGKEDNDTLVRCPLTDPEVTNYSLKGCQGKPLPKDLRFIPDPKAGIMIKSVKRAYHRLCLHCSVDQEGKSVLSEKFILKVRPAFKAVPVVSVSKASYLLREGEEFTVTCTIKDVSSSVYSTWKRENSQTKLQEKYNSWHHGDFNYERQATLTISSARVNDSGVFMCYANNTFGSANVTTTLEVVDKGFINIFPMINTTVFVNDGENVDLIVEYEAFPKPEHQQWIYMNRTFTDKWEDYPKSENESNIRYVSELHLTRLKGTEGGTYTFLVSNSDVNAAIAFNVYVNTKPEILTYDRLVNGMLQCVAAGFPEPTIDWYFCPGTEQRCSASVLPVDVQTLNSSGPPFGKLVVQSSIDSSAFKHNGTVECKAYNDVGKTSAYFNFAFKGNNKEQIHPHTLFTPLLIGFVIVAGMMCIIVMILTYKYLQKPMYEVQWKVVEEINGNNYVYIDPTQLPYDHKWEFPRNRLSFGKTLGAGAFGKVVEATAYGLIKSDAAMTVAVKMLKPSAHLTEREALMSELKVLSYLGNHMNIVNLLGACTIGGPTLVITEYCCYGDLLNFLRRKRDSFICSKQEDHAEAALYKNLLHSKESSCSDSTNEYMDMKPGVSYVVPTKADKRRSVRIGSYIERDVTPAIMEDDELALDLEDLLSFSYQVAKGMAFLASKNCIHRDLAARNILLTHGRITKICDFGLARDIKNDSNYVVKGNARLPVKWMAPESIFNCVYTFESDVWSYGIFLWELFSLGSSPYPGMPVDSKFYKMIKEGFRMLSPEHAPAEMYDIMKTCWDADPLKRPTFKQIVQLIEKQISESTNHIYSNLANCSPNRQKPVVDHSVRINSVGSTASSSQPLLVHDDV

[28] = tested on: Mast/stem cell growth factor receptor Kit (Homo sapiens), P10721 [UNDEFINED MUTATION]; remark: listed apart in the source
[29] = tested on: Mast/stem cell growth factor receptor Kit (Homo sapiens), P10721 [UNDEFINED MUTATION]; remark: listed apart in the source
[30] = target: Mast/stem cell growth factor receptor Kit (Homo sapiens) (UniProt P10721)
Mast/stem cell growth factor receptor Kit (Homo sapiens), sequence (P10721 whole entry): as the sequence (P10721 whole entry, looked up, stated change not applied) above

[31] = target: Mast/stem cell growth factor receptor Kit (Homo sapiens) (UniProt P10721); remark: listed apart in the source
[32] = target: Mast/stem cell growth factor receptor Kit (Homo sapiens) (UniProt P10721); remark: listed apart in the source
[33] = target: Mast/stem cell growth factor receptor Kit (Homo sapiens) (UniProt P10721); remark: listed apart in the source
[34] = tested on: Mast/stem cell growth factor receptor Kit (Homo sapiens), P10721 [UNDEFINED MUTATION]; remark: listed apart in the source
[35] = tested on: Mast/stem cell growth factor receptor Kit (Homo sapiens), P10721 [V560D]
Mast/stem cell growth factor receptor Kit (Homo sapiens), P10721 [V560D], sequence (P10721 whole entry V560D): as the sequence (P10721 whole entry, looked up, stated change not applied) above, with V560D counted along it

[36] = tested on: Mast/stem cell growth factor receptor Kit (Homo sapiens), P10721 [V560D,V654A]
Mast/stem cell growth factor receptor Kit (Homo sapiens), P10721 [V560D,V654A], sequence (P10721 whole entry V560D/V654A): as the sequence (P10721 whole entry, looked up, stated change not applied) above, with V560D, V654A counted along it

[37] = tested on: Mast/stem cell growth factor receptor Kit (Homo sapiens), P10721 [V560D,D816H]
Mast/stem cell growth factor receptor Kit (Homo sapiens), P10721 [V560D,D816H], sequence (P10721 whole entry V560D/D816H): as the sequence (P10721 whole entry, looked up, stated change not applied) above, with V560D, D816H counted along it

[38] = tested on: Mast/stem cell growth factor receptor Kit (Homo sapiens), P10721 [D816V]
Mast/stem cell growth factor receptor Kit (Homo sapiens), P10721 [D816V], sequence (P10721 whole entry D816V): as the sequence (P10721 whole entry, looked up, stated change not applied) above, with D816V counted along it

logD [2]: 3 | Papp A→B at 10 µM [3]: 62.3 ×10⁻⁶ cm/s | fraction unbound [4]: 0.049 | fraction unbound [5]: 0.022 | fraction unbound [6]: 0.068 | fraction unbound [7]: 0.035 | hepatocyte CLint [8]: 5 µL/min/1e6 cells | hepatocyte CLint [9]: 17 µL/min/1e6 cells | hepatocyte CLint [10]: < 1 µL/min/1e6 cells | hepatocyte CLint [11]: < 1 µL/min/1e6 cells | Vd [13]: 0.7 L/kg | half-life [14]: 2 h | clearance [15]: 8 mL/min/kg | Vd [16]: 0.6 L/kg | half-life [17]: 3 h | clearance [18]: 2 mL/min/kg | Vd [19]: 0.3 L/kg | half-life [20]: 4 h | GI50 [27]: 3 nM | GI50 [28]: 9 nM | GI50 [29]: 16 nM | GI50 [30]: 22 nM | GI50 [31]: 51 nM | GI50 [32]: 1 nM | GI50 [33]: 8 nM | GI50 [34]: 14 nM | GI50 [35]: 1 nM | GI50 [36]: 7 nM | GI50 [37]: 18 nM | GI50 [38]: 971 nM
Compound: COCCOc1cc(F)c2c(Nc3ccc(NC(=O)Cn4cc(C(C)C)nn4)cc3)ncnc2c1
GI50 at 72 h [1]: > 10000 nM | IC50 [12]: > 33300 nM | inhibition (Mus musculus [21]): Active | inhibition (Mus musculus [22]): Active | inhibition (Mus musculus [23]): Active | inhibition (Mus musculus [24]): Active | inhibition in vivo at 20 mg/kg (BaF3 [25]): > 100% | Activity (BaF3 [26]): 44%
